This passage reports Activity results from ChEMBL document CHEMBL1137810, “Dammarane-type Saponins from Panax japonicus and their neurite outgrowth activity in SK-N-SH cells” (J Nat Prod, 2002).

Each structure is given as a SMILES string.

Data set [1] relates to SK-N-SH. Put plainly: Induction of neurite outgrowth in human SK-N-SH cells at 100 uM after 5 days relative to control. Format: functional. Put shortly:
(§1)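 SK-N-SH cells were plated at 4.7 × 10^4 cell/mL in gridded 60 mm dishes. Compound was added once at the start of culture, with 0.1% DMSO vehicle as control. After 5 days, 100-300 cells in four 650 × 430 µm areas were scored for the percentage bearing neurites longer than 50 µm, expressed as % of control. Values are mean ± sem of eight sights; Student's t-test, P < 0.05.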

Data set [2] relates to SK-N-SH. As to the kind of experiment: Cytotoxicity against human SK-N-SH cells at 100 uM. In kind it is cell-based.
Data set [3] has as its system SK-N-SH. Put plainly: Induction of neurite outgrowth in human SK-N-SH cells at 10 uM after 5 days relative to control. In kind it is functional. The procedure, abridged: as §1
Data set [4] concerns SK-N-SH. Put plainly: Effect on neurite outgrowth activity in human SK-N-SH cells assessed as increase in number of vericosites at 100 uM after 5 days. In kind it is functional. The procedure, abridged: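 Human SK-N-SH cells plated at 4.7 × 10^4 cell/mL in gridded 60 mm dishes. Compound added once at culture start at 100 µM; vehicle 0.1% DMSO. Cells examined after 5 days in four areas (650 × 430 µm). Varicosity number counted per cell, 40 cells per value, mean ± sem. Compared with control by Student's t-test, P < 0.05.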

With `CC(C)(O)[C@@H]1CC[C@@](C)([C@H]2CC[C@]3(C)[C@@H]2[C@H](O)C[C@@H]2[C@@]4(C)CC[C@H](O)C(C)(C)[C@@H]4[C@@H](O[C@@H]4O[C@H](CO)[C@@H](O)[C@H](O)[C@H]4O)C[C@]23C)O1`, the Activity with SK-N-SH [1] was 91.4%.

For the molecule `CC(C)(O)[C@@H]1CC[C@@](C)([C@H]2CC[C@]3(C)[C@@H]2[C@H](O)C[C@@H]2[C@@]4(C)CC[C@H](O)C(C)(C)[C@@H]4[C@@H](O[C@@H]4O[C@H](CO[C@H]5O[C@H](CO)[C@@H](O)[C@H](O)[C@H]5O)[C@@H](O)[C@H](O)[C@H]4O[C@@H]4OC[C@@H](O)[C@H](O)[C@H]4O)C[C@]23C)O1`, the Activity in the data set on SK-N-SH [1] is listed as 104.1%.

As for `C[C@@H]1O[C@@H](O[C@H]2[C@H](O[C@H]3C[C@]4(C)[C@H](C[C@@H](O)[C@@H]5[C@@H]([C@]6(C)CC[C@@H](C(C)(C)O)O6)CC[C@]54C)[C@@]4(C)CC[C@H](O)C(C)(C)[C@H]34)O[C@H](CO)[C@@H](O)[C@@H]2O)[C@H](O)[C@H](O)[C@H]1O`, the Activity entry in the data set on SK-N-SH [2] is recorded as “Toxic”; in the data set with SK-N-SH [3] it was 103%.

`CC(C)=CCC[C@](C)(O[C@@H]1O[C@H](CO)[C@@H](O)[C@H](O)[C@H]1O)[C@H]1CC[C@]2(C)[C@@H]1[C@H](O)C[C@@H]1[C@@]3(C)CC[C@H](O)C(C)(C)[C@@H]3[C@@H](O[C@@H]3O[C@H](CO)[C@@H](O)[C@H](O)[C@H]3O[C@@H]3O[C@H](CO)[C@@H](O)[C@H](O)[C@H]3O)C[C@]12C` returned an Activity in the data set with SK-N-SH [1] of 96.6%.

`CC(=O)OC[C@H]1O[C@@H](O[C@H]2C[C@]3(C)[C@H](C[C@@H](O)[C@@H]4[C@@H]([C@]5(C)CC[C@@H](C(C)(C)O)O5)CC[C@]43C)[C@@]3(C)CC[C@H](O)C(C)(C)[C@H]23)[C@H](O[C@@H]2OC[C@@H](O)[C@H](O)[C@H]2O)[C@@H](O)[C@@H]1O` [GINSENOSIDE R2] yielded an Activity in the data set with SK-N-SH [1] of 97%.

For the molecule `CC(C)=CCC[C@](C)(O[C@@H]1O[C@H](CO[C@@H]2O[C@H](CO)[C@@H](O)[C@H](O)[C@H]2O)[C@@H](O)[C@H](O)[C@H]1O)[C@H]1CC[C@]2(C)[C@@H]1[C@H](O)C[C@@H]1[C@@]3(C)CC[C@H](O[C@@H]4O[C@H](CO)[C@@H](O)[C@H](O)[C@H]4O[C@@H]4O[C@H](CO)[C@@H](O)[C@H](O)[C@H]4O)C(C)(C)[C@@H]3CC[C@]12C` [GINSENOSIDE RB1], the values for the Activity in the data set with SK-N-SH [1] and in the data set on SK-N-SH [4] were 178% and 0.93, respectively.

As to `CC(C)=CCC[C@](C)(O[C@@H]1O[C@H](CO[C@@H]2OC[C@@H](O)[C@H](O)[C@H]2O)[C@@H](O)[C@H](O)[C@H]1O)[C@H]1CC[C@]2(C)[C@@H]1[C@H](O)C[C@@H]1[C@@]3(C)CC[C@H](O[C@@H]4O[C@H](CO)[C@@H](O)[C@H](O)[C@H]4O[C@@H]4O[C@H](CO)[C@@H](O)[C@H](O)[C@H]4O)C(C)(C)[C@@H]3CC[C@]12C` [GINSENOSIDE RB3], the Activity with SK-N-SH [1] is on record as 228%; in the data set with SK-N-SH [4], 0.8.

Molecule `CC(C)=CCC[C@](C)(O[C@@H]1O[C@H](CO)[C@@H](O)[C@H](O)[C@H]1O)[C@H]1CC[C@]2(C)[C@@H]1[C@H](O)C[C@@H]1[C@@]3(C)CC[C@H](O)C(C)(C)[C@@H]3[C@@H](O[C@@H]3O[C@H](CO)[C@@H](O)[C@H](O)[C@H]3O[C@@H]3O[C@@H](C)[C@H](O)[C@@H](O)[C@H]3O)C[C@]12C` [GINSENOSIDE RE] registered an Activity in the data set on SK-N-SH [1] of 83.5%.

Take `CC(C)=CCC[C@](C)(O[C@@H]1O[C@H](CO)[C@@H](O)[C@H](O)[C@H]1O)[C@H]1CC[C@]2(C)[C@@H]1[C@H](O)C[C@@H]1[C@@]3(C)CC[C@H](O)C(C)(C)[C@@H]3[C@@H](O[C@@H]3O[C@H](CO)[C@@H](O)[C@H](O)[C@H]3O)C[C@]12C` [GINSENOSIDE RG1]: in the data set with SK-N-SH [1], the Activity is given as 107.3%.

For `CC(C)(O)[C@@H]1CC[C@@](C)([C@H]2CC[C@]3(C)[C@@H]2[C@H](O)C[C@@H]2[C@@]4(C)CC[C@H](O)C(C)(C)[C@@H]4[C@@H](O[C@@H]4O[C@H](CO)[C@@H](O)[C@H](O)[C@H]4O[C@@H]4OC[C@@H](O)[C@H](O)[C@H]4O)C[C@]23C)O1` [MAJONOSIDE R2], the Activity in the data set on SK-N-SH [1] is reported as 109.6%.

On to `CC(C)=CCC[C@](C)(O[C@@H]1O[C@H](CO[C@@H]2O[C@H](CO)[C@@H](O)[C@H](O)[C@H]2O)[C@@H](O)[C@H](O)[C@H]1O)[C@H]1CC[C@]2(C)[C@@H]1[C@H](O)C[C@@H]1[C@@]3(C)CC[C@H](O[C@@H]4O[C@H](CO)[C@@H](O)[C@H](O)[C@H]4O[C@@H]4O[C@H](CO)[C@@H](O)[C@H](O)[C@H]4O[C@@H]4OC[C@@H](O)[C@H](O)[C@H]4O)C(C)(C)[C@@H]3CC[C@]12C` [NOTOGINSENOSIDE FA], for which the Activity turned out to be 147% in the data set on SK-N-SH [1] and 0.53 with SK-N-SH [4].

Consider `CC(C)=CCC[C@](C)(O[C@@H]1O[C@H](CO)[C@@H](O)[C@H](O)[C@H]1O)[C@H]1CC[C@]2(C)[C@@H]1[C@H](O)C[C@@H]1[C@@]3(C)CC[C@H](O)C(C)(C)[C@@H]3[C@@H](O[C@@H]3O[C@H](CO)[C@@H](O)[C@H](O)[C@H]3O[C@@H]3OC[C@@H](O)[C@H](O)[C@H]3O)C[C@]12C` [NOTOGINSENOSIDE R1], for which the Activity with SK-N-SH [1] was 84.6%.

Consider `CC(=O)OC[C@H]1O[C@@H](O[C@H]2C[C@]3(C)[C@H](C[C@@H](O)[C@@H]4[C@@H]([C@]5(C)CC[C@@H](C(C)(C)O)O5)CC[C@]43C)[C@@]3(C)CC[C@H](O)C(C)(C)[C@H]23)[C@H](O[C@@H]2O[C@H](C)[C@@H](O)[C@H](O)[C@@H]2O)[C@@H](O)[C@@H]1O` [VINA-GINSENOSIDE R1], for which the Activity in the data set with SK-N-SH [1] stood at 82.2%.
